ChEMBL document CHEMBL1955853, “Discovery of 3,4-dihydropyrimidin-2(1H)-ones with inhibitory activity against HIV-1 replication” (Bioorg Med Chem Lett, 2012)

Test system: Human immunodeficiency virus 1
Test: Antiviral activity against HIV1 LAI infected in human CEMx174 cells coexpressing GFP preincubated for 1 hr measured after 5 days by fluorimetry
Type: functional, organism-based
Settings: Human immunodeficiency virus 1, LAI
Summary of the method: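 CEM reporter cells carrying an EGFP cassette driven by the HIV promoter were seeded at 4000 cells/well. They were infected with HIV-1 LAI at MOI 3 and incubated 5 days at 37 °C, 5% CO2. EGFP fluorescence intensity was read on a plate reader. Values are the geometric mean of two determinations, with each value within 25% of the mean.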

SMILES | EC50
CCC1=C(C(=O)OCC2CCCCC2)C(c2ccc(C(=O)OC)cc2)NC(=O)N1 (stereo not given) | 0.122 µM
CCC1=C(C(=O)OCC2CCCCC2)C(c2ccc(NC(C)=O)cc2)NC(=O)N1 (stereo not given) | 0.063 µM
COc1cccc(C2NC(=O)NC(C)=C2C(=O)OCC2CCCCC2)c1 (stereo not given) | 1.27 µM
CCC1=C(C(=O)OCC2CCCCC2)C(c2ccc(N(C)C)cc2)NC(=O)N1 (stereo not given) | 0.177 µM
CC1=C(C(=O)O)C(c2cccc(O)c2)NC(=O)N1 (stereo not given) | > 10 µM
CC1=C(C(=O)OC2CCCCC2)C(c2cccc(O)c2)NC(=O)N1 (stereo not given) | > 10 µM
Cc1nc(=O)[nH]c(-c2cccc(O)c2)c1C(=O)OCC1CCCCC1 | > 10 µM
CCC1=C(C(=O)OCC2CCCCC2)C(c2ccc([N+](=O)[O-])cc2)NC(=O)N1 (stereo not given) | 0.141 µM
CC1=C(C(=O)NCC2CCCCC2)C(c2cccc(O)c2)NC(=O)N1 (stereo not given) | > 10 µM
CCC1=C(C(=O)OCC2CCCCC2)C(c2ccc(NC)cc2)NC(=O)N1 (stereo not given) | 0.108 µM
CCC1=C(C(=O)OCC2CCCCC2)C(c2ccc(O)cc2)NC(=O)N1 (stereo not given) | 0.031 µM
CCC1=C(C(=O)OCC2CCCCC2)C(c2ccc(N)cc2)NC(=O)N1 (stereo not given) | 0.151 µM
CC1=C(C(=O)OCC2CCCCC2)C(c2ccccc2O)NC(=O)N1 (stereo not given) | > 10 µM
CCC1=C(C(=O)OCC2CCCCC2)C(c2cccc(N)c2)NC(=O)N1 (stereo not given) | 0.159 µM
CCC1=C(C(=O)OCC2CCCCC2)[C@@H](c2cccc(O)c2)NC(=O)N1 | > 10 µM
CC1=C(C(=O)OCC2CCCCC2)C(c2cccc(O)c2)NC(=O)N1 (racemic) | 0.529 µM
CCOC(=O)C1=C(C)NC(=O)NC1c1cccc(O)c1 (stereo not given) | > 10 µM
Cc1ccnc2c1NC(=O)c1cccnc1N2C1CC1 [NEVIRAPINE] | 0.15 µM
CCCC1=C(C(=O)OCC2CCCCC2)C(c2cccc(O)c2)NC(=O)N1 (stereo not given) | 0.286 µM

More lines, now with the values ahead:

EC50 | SMILES
> 10 µM | CCC1=C(C(=O)OCC2CCCCC2)C(c2cccc(O)c2)NC(=S)N1 (stereo not given)
> 10 µM | CC1=C(C(=O)OCC2CCCCC2)C(c2cccc(O)c2)N(C)C(=O)N1 (stereo not given)
0.335 µM | CCC1=C(C(=O)OCC2CCCCC2)C(c2cccc([N+](=O)[O-])c2)NC(=O)N1 (stereo not given)
0.038 µM | CCC1=C(C(=O)OCC2CCCCC2)[C@H](c2cccc(O)c2)NC(=O)N1
> 10 µM | CC1=C(C(=O)OCC2CCCCC2)C(c2cccc(O)c2)NC(=O)N1C (stereo not given)
0.087 µM | CCC1=C(C(=O)OCC2CCCCC2)C(c2cccc(O)c2)NC(=O)N1 (racemic)
2.2 µM | C#CC1=C(C(=O)OCC2CCCCC2)C(c2cccc(O)c2)NC(=O)N1 (stereo not given)
0.061 µM | CCC1=C(C(=O)OCC2CCCCC2)C(c2ccc(C#N)cc2)NC(=O)N1 (stereo not given)
> 10 µM | O=C1NC(c2ccccc2)=C(C(=O)OCC2CCCCC2)C(c2cccc(O)c2)N1 (stereo not given)
> 10 µM | CC1=C(C(=O)OCC2CCCCC2)[C@@H](c2cccc(O)c2)NC(=O)N1
0.088 µM | CCC1=C(C(=O)OCC2CCCCC2)C(c2ccc(Cl)cc2)NC(=O)N1 (stereo not given)
> 10 µM | CC1=C(C(=O)OCC2CCCCC2)C(c2cccc(O)c2)NC(=S)N1 (stereo not given)
0.359 µM | O=C1NC(CCl)=C(C(=O)OCC2CCCCC2)C(c2cccc(O)c2)N1 (stereo not given)
> 10 µM | CC(C)C1=C(C(=O)OCC2CCCCC2)C(c2cccc(O)c2)NC(=O)N1 (stereo not given)
0.024 µM | CCC1=C(C(=O)OCC2CCCCC2)C(c2ccc(F)cc2)NC(=O)N1 (stereo not given)
> 10 µM | CC1=C(C(=O)OCc2ccccc2)C(c2cccc(O)c2)NC(=O)N1 (stereo not given)
> 10 µM | CCC1=C(C(=O)OCC2CCCCC2)C(c2ccc(C(=O)O)cc2)NC(=O)N1 (stereo not given)
> 10 µM | O=C1NC(C2CC2)=C(C(=O)OCC2CCCCC2)C(c2cccc(O)c2)N1 (stereo not given)
0.233 µM | CC1=C(C(=O)OCC2CCCCC2)[C@H](c2cccc(O)c2)NC(=O)N1
0.431 µM | CC1=C(C(=O)OCC2CCCCC2)C(c2ccc(O)cc2)NC(=O)N1 (stereo not given)

Test system: not listed separately
Test: Cytotoxicity against human CEMx174 cells
Type: cell-based
Settings: not given
Summary of the method: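 CC50 is the compound concentration that reduces viability of uninfected cells by 50%. Values are the geometric mean of two determinations, with each value within 25% of the mean.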

SMILES | CC50
CCC1=C(C(=O)OCC2CCCCC2)C(c2cccc(O)c2)NC(=S)N1 (stereo not given) | > 10 µM
CCC1=C(C(=O)OCC2CCCCC2)C(c2ccc(C(=O)OC)cc2)NC(=O)N1 (stereo not given) | > 10 µM
CC1=C(C(=O)OCC2CCCCC2)C(c2cccc(O)c2)N(C)C(=O)N1 (stereo not given) | > 10 µM
CCC1=C(C(=O)OCC2CCCCC2)C(c2cccc([N+](=O)[O-])c2)NC(=O)N1 (stereo not given) | > 10 µM
CCC1=C(C(=O)OCC2CCCCC2)C(c2ccc(NC(C)=O)cc2)NC(=O)N1 (stereo not given) | > 10 µM
CCC1=C(C(=O)OCC2CCCCC2)[C@H](c2cccc(O)c2)NC(=O)N1 | > 10 µM
COc1cccc(C2NC(=O)NC(C)=C2C(=O)OCC2CCCCC2)c1 (stereo not given) | > 10 µM
CC1=C(C(=O)OCC2CCCCC2)C(c2cccc(O)c2)NC(=O)N1C (stereo not given) | > 10 µM
CCC1=C(C(=O)OCC2CCCCC2)C(c2cccc(O)c2)NC(=O)N1 (racemic) | > 10 µM
C#CC1=C(C(=O)OCC2CCCCC2)C(c2cccc(O)c2)NC(=O)N1 (stereo not given) | > 1 µM
CCC1=C(C(=O)OCC2CCCCC2)C(c2ccc(N(C)C)cc2)NC(=O)N1 (stereo not given) | > 10 µM
CC1=C(C(=O)O)C(c2cccc(O)c2)NC(=O)N1 (stereo not given) | > 10 µM
CC1=C(C(=O)OC2CCCCC2)C(c2cccc(O)c2)NC(=O)N1 (stereo not given) | > 10 µM
Cc1nc(=O)[nH]c(-c2cccc(O)c2)c1C(=O)OCC1CCCCC1 | > 10 µM
CCC1=C(C(=O)OCC2CCCCC2)C(c2ccc(C#N)cc2)NC(=O)N1 (stereo not given) | > 10 µM
CCC1=C(C(=O)OCC2CCCCC2)C(c2ccc([N+](=O)[O-])cc2)NC(=O)N1 (stereo not given) | > 10 µM
O=C1NC(c2ccccc2)=C(C(=O)OCC2CCCCC2)C(c2cccc(O)c2)N1 (stereo not given) | > 10 µM
CC1=C(C(=O)OCC2CCCCC2)[C@@H](c2cccc(O)c2)NC(=O)N1 | > 10 µM

SMILES | CC50
CCC1=C(C(=O)OCC2CCCCC2)C(c2ccc(NC)cc2)NC(=O)N1 (stereo not given) | > 10 µM
CCC1=C(C(=O)OCC2CCCCC2)C(c2ccc(Cl)cc2)NC(=O)N1 (stereo not given) | > 10 µM
CCC1=C(C(=O)OCC2CCCCC2)C(c2ccc(O)cc2)NC(=O)N1 (stereo not given) | > 10 µM
CCC1=C(C(=O)OCC2CCCCC2)C(c2ccc(N)cc2)NC(=O)N1 (stereo not given) | > 10 µM
CC1=C(C(=O)OCC2CCCCC2)C(c2cccc(O)c2)NC(=S)N1 (stereo not given) | > 10 µM
O=C1NC(CCl)=C(C(=O)OCC2CCCCC2)C(c2cccc(O)c2)N1 (stereo not given) | > 3 µM
CC1=C(C(=O)OCC2CCCCC2)C(c2ccccc2O)NC(=O)N1 (stereo not given) | > 10 µM
CCC1=C(C(=O)OCC2CCCCC2)C(c2ccc(F)cc2)NC(=O)N1 (stereo not given) | > 10 µM
CC1=C(C(=O)OCc2ccccc2)C(c2cccc(O)c2)NC(=O)N1 (stereo not given) | > 10 µM
CCC1=C(C(=O)OCC2CCCCC2)C(c2ccc(C(=O)O)cc2)NC(=O)N1 (stereo not given) | > 10 µM
CCC1=C(C(=O)OCC2CCCCC2)C(c2cccc(N)c2)NC(=O)N1 (stereo not given) | > 10 µM
CCC1=C(C(=O)OCC2CCCCC2)[C@@H](c2cccc(O)c2)NC(=O)N1 | > 10 µM
CC1=C(C(=O)OCC2CCCCC2)C(c2cccc(O)c2)NC(=O)N1 (racemic) | > 10 µM
Cc1ccnc2c1NC(=O)c1cccnc1N2C1CC1 [NEVIRAPINE] | > 10 µM
O=C1NC(C2CC2)=C(C(=O)OCC2CCCCC2)C(c2cccc(O)c2)N1 (stereo not given) | > 10 µM
CC1=C(C(=O)OCC2CCCCC2)[C@H](c2cccc(O)c2)NC(=O)N1 | > 10 µM
CC1=C(C(=O)OCC2CCCCC2)C(c2ccc(O)cc2)NC(=O)N1 (stereo not given) | > 10 µM
CCCC1=C(C(=O)OCC2CCCCC2)C(c2cccc(O)c2)NC(=O)N1 (stereo not given) | > 10 µM
